A short description of data set [1]: Aqueous solubility at pH 7.4. The note with it: buffer. It counts as physicochemical. The procedure, abridged: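 Solubility determined in water at pH 7.4.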
Data set [2] is described as follows: Apparent permeability from apical to basolateral side in human Caco-2 cells at 10 uM. The data set is classed as ADME, cell-based. For orientation: Caco-2 monolayers are a common model of the intestinal barrier.
Data set [3] is described as follows: Volume of distribution at steady state in cynomolgus monkey at 5 mg/kg, iv. Further details: dose 5 mg/kg, route intravenous. The following applies: in vivo, read-out: Vdss. The data set is classed as ADME, organism-based, Macaca fascicularis.
In data set [4] the test system is Cynomolgus monkey. Description: AUC (0 to infinity) in cynomolgus monkey at 5 mg/kg, po. It counts as ADME, organism-based, Macaca fascicularis, Plasma. Further details: time infinity, dose 5 mg/kg, route oral. The note with it: in vivo.
Data set [5] relates to Cynomolgus monkey. Description: AUC (0 to infinity) in cynomolgus monkey at 5 mg/kg, iv. The data set is classed as ADME, organism-based, Macaca fascicularis, Plasma. Also noted: time infinity, dose 5 mg/kg, route intravenous. The note with it: in vivo.
The nature of data set [6]: Oral bioavailability in cynomolgus monkey at 5 mg/kg. The data set is classed as ADME, organism-based, Macaca fascicularis. The following applies: in vivo.
The nature of data set [7]: Ratio of drug level in liver to plasma in Sprague-Dawley rat at 3 mg/kg, po after 1 hr. The data set is classed as ADME, organism-based. Further details: dose 3 mg/kg, route oral. The note with it: liver and plasma. The procedure, abridged:
(§1)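 Sprague–Dawley rats were given a single 3 mg/kg dose iv or po. Plasma and liver concentrations were measured at 1, 4, 8 and 12 h. Liver was not sampled at 1, 4 or 8 h after iv dosing. Liver-to-plasma concentration ratio was calculated at each time point.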

Data set [8] is described as follows: Ratio of drug level in liver to plasma in Sprague-Dawley rat at 3 mg/kg, po after 4 hrs. It counts as ADME, organism-based. Also noted: dose 3 mg/kg, route oral. The following applies: liver and plasma. The procedure, abridged: as §1
The nature of data set [9]: Ratio of drug level in liver to plasma in Sprague-Dawley rat at 3 mg/kg, po after 8 hrs. Also noted: dose 3 mg/kg, route oral. The following applies: liver and plasma. It counts as ADME, organism-based. The procedure, abridged:
as §1

Data set [10] is described as follows: Ratio of drug level in liver to plasma in Sprague-Dawley rat at 3 mg/kg, po after 12 hrs. The data set is classed as ADME, organism-based. Also noted: dose 3 mg/kg, route oral. The following applies: liver and plasma. The procedure, abridged:
as §1

Data set [11] can be described thus: Ratio of drug level in liver to plasma in Sprague-Dawley rat at 3 mg/kg, iv after 12 hrs. The note with it: liver and plasma. The data set is classed as ADME, organism-based. Further details: dose 3 mg/kg, route intravenous. The procedure, abridged: as §1
A short description of data set [12]: Volume of distribution at steady state in iv dosed Sprague-Dawley rat. It counts as ADME, organism-based. The note with it: in vivo, read-out: Vdss. The gist of the method:
(§2)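 Sprague–Dawley rats got a single 3 mg/kg dose iv or po, with n = 12 (po) and 3 (iv). Plasma concentrations were followed over time to derive PK parameters.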

Data set [13] relates to Rattus norvegicus. The experiment in a line: AUC (0 to infinity) in po dosed Sprague-Dawley rat. The data set is classed as ADME, organism-based, Plasma. The following applies: in vivo. Also noted: time infinity, route oral. The procedure, abridged: as §2
Data set [14] relates to Rattus norvegicus. Description: AUC (0 to infinity) in iv dosed Sprague-Dawley rat. It counts as ADME, organism-based, Plasma. Further details: time infinity, route intravenous. The note with it: in vivo. The procedure, abridged: as §2
Data set [15] in a line: Oral bioavailability in Sprague-Dawley rat. The data set is classed as ADME, organism-based. The following applies: in vivo. The gist of the method: as §2

In brackets after ≈: the same amount, converted by molar mass.

As a reminder, the solubility is the concentration that dissolves in the medium under given conditions. By Papp A→B is commonly meant the apparent permeability from the apical to the basolateral side of a cell layer. Broadly, the AUC is the area under the concentration-time curve, a measure of exposure. Broadly, the bioavailability is the share of a dose that reaches the circulation, judged against a reference dose that is usually intravenous. The Kp is tissue or fluid exposure divided by exposure in the circulation.

In turn, `CC(C)(C)CCn1nc(-c2cccs2)c(O)c(C2=Nc3ccc(NS(C)(=O)=O)cc3S(=O)(=O)N2)c1=O` registered a solubility in data set [1] of 44 µM (≈ 24.3 µg/mL). Moreover, the Papp A→B at 10 µM in data set [2] was 0.06 ×10⁻⁶ cm/s. Moreover, the Vd in data set [3] was 0.039 L/kg. Moreover, the AUC with Cynomolgus monkey [4] was determined as 241 ng·h/mL; in the data set with Cynomolgus monkey [5], 17600 ng·h/mL. In [6], the bioavailability stood at 1%.
With `CC(C)CCn1nc(-c2cccs2)c(O)c(C2=Nc3ccc(NS(C)(=O)=O)cc3S(=O)(=O)N2)c1=O`, in data set [1], the solubility amounted to 55 µM (≈ 29.6 µg/mL). The Papp A→B at 10 µM in data set [2] was found to be 0.016 ×10⁻⁶ cm/s. Also, the Vd in [3] worked out at 0.096 L/kg; in [12], 0.453 L/kg. Also, the exposure (AUC) in the data set with Cynomolgus monkey [4] came out at 124 ng·h/mL; with Cynomolgus monkey [5] it was 10500 ng·h/mL; in the data set with Rattus norvegicus [13], 27 ng·h/mL; in the data set on Rattus norvegicus [14], 3630 ng·h/mL. Also, the bioavailability in data set [6] and in data set [15] was 1% in each case. Further, the Kp at 1 h in data set [7] turned out to be 431. In data set [8], the partition ratio (Kp) at 4 h worked out at 243. Moreover, the Kp at 8 h in [9] worked out at 78. Further, the values for the partition ratio (Kp) at 12 h in [10] and in data set [11] were 64 and 4, respectively.

Values taken from ChEMBL document CHEMBL1143086, “Novel HCV NS5B polymerase inhibitors derived from 4-(1',1'-dioxo-1',4'-dihydro-1'lambda(6)-benzo[1',2',4']thiadiazin-3'-yl)-5-hydroxy-2H-pyridazin-3-ones. Part 3: Further optimization of the 2-, 6-, and 7'-substituents and initial pharmacokinetic assessments” (Bioorg Med Chem Lett, 2008).
